According to ChEMBL document CHEMBL3632581, “Dimers of Melampomagnolide B Exhibit Potent Anticancer Activity against Hematological and Solid Tumor Cells” (J Med Chem, 2015):

Experiments:
[1] = Antileukemic activity against human M9-ENL1 cells after 24 hrs by annexin V/7-AAD staining-based flow cytometric analysis; assay type: functional, cell-based
In short: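 M9-ENL1 cells in alpha-MEM with 5% human plasma, 20% FBS, SCF, IL-3, IL-7 and FLT3. Drug came from a DMSO stock diluted in PBS (≤0.5% DMSO final), for 24 h over 0.5-10 μM. Cells negative for both annexin V and 7-AAD were taken as non-apoptotic and normalized to vehicle. EC50 read from dose-response curves, triplicate.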

[2] = Antileukemic activity against human AML05 cells after 24 hrs by annexin V/7-AAD staining-based flow cytometric analysis; assay type: functional, cell-based
In short: (§1)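 Primary AML specimens from consenting donors, isolated by Ficoll-Paque gradient and sometimes cryopreserved. Cells were held 1 h in serum-free IMDM with 20% BIT 9500, LDL and β-mercaptoethanol before drug (DMSO stock diluted in PBS, ≤0.5% DMSO final). Exposure was 24 h over 0.5-10 μM. Annexin V/7-AAD double-negative cells, normalized to vehicle, gave the EC50. Run in triplicate.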

[3] = Antileukemic activity against human AML02 cells after 24 hrs by annexin V/7-AAD staining-based flow cytometric analysis; assay type: functional, cell-based; in short: as §1
[4] = Potency index, ratio of parthenolide EC50 to compound EC50 for human M9-ENL1 cells; assay type: functional
[5] = Antileukemic activity against human AML01 cells after 24 hrs by annexin V/7-AAD staining-based flow cytometric analysis; assay type: functional, cell-based; in short: as §1
[6] = Antileukemic activity against human AML04 cells after 24 hrs by annexin V/7-AAD staining-based flow cytometric analysis; assay type: functional, cell-based; in short: as §1
[7] = Antileukemic activity against human AML03 cells after 24 hrs by annexin V/7-AAD staining-based flow cytometric analysis; assay type: functional, cell-based; in short: as §1
[8] = Cytotoxicity against hematopoietic progenitor cells isolated from human umbilical cord blood by annexin V staining-based flow cytometric analysis; assay type: cell-based
In short: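 Cord-blood mononuclear cells from Ficoll-Paque were plated in serum-free medium, with drug from a DMSO stock (≤0.5% DMSO final). Cells were stained for CD34, CD45 and annexin V. The non-apoptotic fraction (annexin V-negative within the CD34+CD45dim compartment) was normalized to vehicle, and EC50 was fitted where possible. Triplicate.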

Compound | EC50 [1] [nM] | EC50 [2] [nM] | EC50 [3] [nM] | Ratio EC50 [4] | EC50 [5] [nM] | EC50 [6] [nM] | EC50 [7] [nM] | EC50 [8] [nM]
C=C1C(=O)O[C@H]2[C@H]1CC/C(COC(=O)NCCCNC(=O)OC/C1=C/CC[C@@]3(C)O[C@H]3[C@H]3OC(=O)C(=C)[C@@H]3CC1)=C\CC[C@@]1(C)O[C@@H]21 | 1000 | 3700 | 2300 | 2 | 2600 | – | – | –
C=C1C(=O)O[C@H]2[C@H]1CC/C(COC(=O)NCCCCCCNC(=O)OC/C1=C/CC[C@@]3(C)O[C@H]3[C@H]3OC(=O)C(=C)[C@@H]3CC1)=C\CC[C@@]1(C)O[C@@H]21 | 1500 | 1700 | 1200 | 2 | 1600 | 3700 | 3500 | > 10000
C=C1C(=O)O[C@H]2[C@H]1CC/C(COC(=O)NCCCCCCCNC(=O)OC/C1=C/CC[C@@]3(C)O[C@H]3[C@H]3OC(=O)C(=C)[C@@H]3CC1)=C\CC[C@@]1(C)O[C@@H]21 | 1100 | 2400 | 1300 | 2 | 1700 | 3600 | 5700 | > 10000
C=C1C(=O)O[C@H]2[C@H]1CC/C(COC(=O)NCCCCCCCCCNC(=O)OC/C1=C/CC[C@@]3(C)O[C@H]3[C@H]3OC(=O)C(=C)[C@@H]3CC1)=C\CC[C@@]1(C)O[C@@H]21 | 2000 | 3200 | 1500 | 2 | 1900 | 3700 | 2400 | > 10000
C=C1C(=O)O[C@H]2[C@H]1CC/C(COC(=O)NCCCCCCCCCCNC(=O)OC/C1=C/CC[C@@]3(C)O[C@H]3[C@H]3OC(=O)C(=C)[C@@H]3CC1)=C\CC[C@@]1(C)O[C@@H]21 | 2900 | 3300 | 2000 | 2 | 2300 | 4200 | 2900 | > 10000
C=C1C(=O)O[C@H]2[C@H]1CC/C(COC(=O)OCCCCOC(=O)OC/C1=C/CC[C@@]3(C)O[C@H]3[C@H]3OC(=O)C(=C)[C@@H]3CC1)=C\CC[C@@]1(C)O[C@@H]21 | 1200 | 2700 | – | 2 | 930 | 2700 | 860 | –
C=C1C(=O)O[C@H]2[C@H]1CC/C(COC(=O)OCCCCCOC(=O)OC/C1=C/CC[C@@]3(C)O[C@H]3[C@H]3OC(=O)C(=C)[C@@H]3CC1)=C\CC[C@@]1(C)O[C@@H]21 | 2400 | 2100 | 2200 | 2 | – | – | 1400 | –
C=C1C(=O)O[C@H]2[C@H]1CC/C(COC(=O)OC/C1=C/CC[C@@]3(C)O[C@H]3[C@H]3OC(=O)C(=C)[C@@H]3CC1)=C\CC[C@@]1(C)O[C@@H]21 | 540 | – | – | 2 | 1600 | – | – | –
C=C1C(=O)O[C@@H]2C3O[C@]3(C)CC/C=C(\C)CC[C@@H]12 (some centres not stated) | 6000 | 7000 | 2500 | – | 16000 | 8000 | 4700 | –
